Measurements as given in ChEMBL document CHEMBL1153229, “The first synthetic agonists of FFA2: Discovery and SAR of phenylacetamides as allosteric modulators” (Bioorg Med Chem Lett, 2010).

How the values were obtained:
[1] = biological target: T1, Free fatty acid receptor 2 (Homo sapiens, UniProt O15552); assay: Agonist activity at human FFA2 receptor expressed in CHO cells assessed as inhibition of forskolin-induced cAMP production; type: functional, cell-based
T1 sequence (O15552 whole entry): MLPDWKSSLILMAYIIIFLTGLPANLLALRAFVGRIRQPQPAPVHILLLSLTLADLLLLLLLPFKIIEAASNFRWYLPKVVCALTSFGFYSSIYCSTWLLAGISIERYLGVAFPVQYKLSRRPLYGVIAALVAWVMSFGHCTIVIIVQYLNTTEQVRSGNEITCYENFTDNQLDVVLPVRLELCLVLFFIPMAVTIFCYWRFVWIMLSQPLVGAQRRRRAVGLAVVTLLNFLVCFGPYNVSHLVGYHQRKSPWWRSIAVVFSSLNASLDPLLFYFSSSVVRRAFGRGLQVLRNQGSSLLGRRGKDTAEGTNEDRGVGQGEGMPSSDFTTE
In short: (§1)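 Suspended cells, 10,000 per well, in Hank's balanced salt solution with 25 mM HEPES and 0.01% (w/v) BSA. Stimulated with forskolin (5 μM final) plus serially diluted test ligands, room temperature for 30 min. Antibody and lysis reagents then added, followed by overnight dark incubation with detection solution. Luminescence read (RLU). Efficacy expressed relative to acetate. Means of four experiments.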

[2] = biological target: T2, Free fatty acid receptor 2 (Homo sapiens) (UniProt O15552); assay: Agonist activity at human FFA2 receptor expressed in CHO cells assessed as inhibition of forskolin-induced cAMP production relative to acetate; type: functional, cell-based; in short: as §1
T2 sequence (whole entry): T1 sequence (O15552 whole entry)

SMILES	IC50 [1] [µM]	Efficacy [2] [%]
CC(C)[C@H](C(=O)Nc1ccn[nH]1)c1ccc(Cl)cc1	> 100	
CC(C)C(C(=O)Nc1nc2ccccc2s1)c1ccc(Cl)cc1 (racemic)	3	91
CC(C)[C@H](C(=O)Nc1ncc(C(F)(F)F)s1)c1ccc(Cl)cc1	1.5	95
CC(C)(C)[C@H](C(=O)Nc1ncc(C#N)s1)c1ccc(Cl)cc1	1.5	106
CC(C)[C@H](C(=O)Nc1nncs1)c1ccc(Cl)cc1	12	115
CC(C)(C(=O)Nc1ncc(F)s1)c1ccc(Cl)cc1	50	57
CC(C)[C@H](C(=O)Nc1ccncc1)c1ccc(Cl)cc1	56	40
CN(C)c1cnc(NC(=O)[C@H](c2ccc(Cl)cc2)C(C)(C)C)s1	1.6	112
CC(C)(C)[C@H](C(=O)Nc1ncc(Br)s1)c1ccc(Cl)cc1	0.7	95
CC(C)[C@H](C(=O)Nc1nc2cc(Cl)ccc2o1)c1ccc(Cl)cc1	4.3	88
CC(C)[C@H](C(=O)NCc1ccccc1)c1ccc(Cl)cc1	> 100	< 30
CC(C)[C@H](C(=O)Nc1cc[nH]n1)c1ccc(Cl)cc1		< 30
O=C(Nc1nccs1)[C@@H](CC1CC1)c1ccc(Cl)cc1	8.8	72
CC(C)C(C(=O)Nc1cccnc1)c1ccc(Cl)cc1 (racemic)	49	73
CC(C)[C@H](CNc1nccs1)c1ccc(Cl)cc1	> 100	< 30
CC(C)[C@H](C(=O)NC(C)(C)C)c1ccc(Cl)cc1	> 100	< 30
CC(C)(C)[C@H](C(=O)Nc1ncc(N2CCOCC2)s1)c1ccc(Cl)cc1	1.6	111
CC(=O)O [ACETIC ACID]	120	100
CC(C)C(C(=O)Nc1nc(-c2cccnc2)cs1)c1ccc(Cl)cc1 (racemic)	> 100	< 30
O=C(Nc1nccs1)C(c1ccc(Cl)cc1)c1ccc(Cl)cc1	> 100	< 30
CC[C@H](C(=O)Nc1nccs1)c1ccc(Cl)cc1	5	105
CC(C)[C@H](C(=O)Nc1ncc(C#N)s1)c1ccc(Cl)cc1	2	105
CC(C)[C@H](C(=O)Nc1nc(C(C)(C)C)cs1)c1ccc(Cl)cc1	7.9	45

SMILES	IC50 [1] [µM]	Efficacy [2] [%]
CC(C)C(C(=O)Nc1nccs1)c1ccc(Cl)cc1 (racemic)	0.8	98
CC(C)C(c1ccc(Cl)cc1)S(=O)(=O)Nc1nccs1 (racemic)	> 100	< 30
CC(C)[C@H](C(=O)Nc1cnns1)c1ccc(Cl)cc1	57	48
CC(C)[C@@H](C(=O)Nc1nccs1)c1ccc(Cl)cc1	> 100	< 30
CC(C)[C@H](C(=O)Nc1ncc(C(N)=O)s1)c1ccc(Cl)cc1	71	59
CS(=O)(=O)c1ccc([C@@H](C(=O)Nc2ncc(F)s2)C2CC2)cc1	> 100	< 30
CC(C)[C@H](C(=O)N(C)c1nccs1)c1ccc(Cl)cc1	84	37
CC(C)[C@H](C(=O)Nc1ccon1)c1ccc(Cl)cc1 (racemic)	36	90
CC(C)C(C(=O)Nc1cnccn1)c1ccc(Cl)cc1 (racemic)	5.7	115
CC(C)[C@H](C(=O)Nc1ncns1)c1ccc(Cl)cc1	2	99
CC(C)[C@H](NC(=O)c1nccs1)c1ccc(Cl)cc1	> 100	< 30
Cc1csc(NC(=O)[C@H](c2ccc(Cl)cc2)C(C)C)n1	1.4	87
CC(C)[C@H](NS(=O)(=O)c1nccs1)c1ccc(Cl)cc1	> 100	< 30
CN1CCN(c2cnc(NC(=O)[C@H](c3ccc(Cl)cc3)C(C)(C)C)s2)CC1	3.8	113
COCC[C@H](C(=O)Nc1nccs1)c1ccc(Cl)cc1	170	53
O=C(Nc1ncc(F)s1)C1(c2ccc(Cl)cc2)CC1	> 100	< 30
O=C(Nc1ncc(F)s1)C1(c2ccc(Cl)cc2)CCC1	1.5	89
CC(C)C(C(=O)O)c1ccc(Cl)cc1 (racemic)	> 100	< 30
CC(C)C(C(=O)Nc1ncccn1)c1ccc(Cl)cc1 (racemic)	53	50
O=C(Nc1ncc(F)s1)[C@H](c1ccccn1)C1CC1	45	75
O=C(Nc1ncc(F)s1)[C@H](c1ccnc(Cl)c1)C1CC1	16	120
CC(C)(C)[C@H](C(=O)Nc1ncc(C(O)(C(F)(F)F)C(F)(F)F)s1)c1ccc(Cl)cc1	1.2	113
CC(C)[C@H](C(=O)Nc1ccccc1)c1ccc(Cl)cc1	> 100	< 30

SMILES	IC50 [1] [µM]	Efficacy [2] [%]
O=C(Nc1ncc(F)s1)C1(c2ccc(Cl)cc2)CCCCC1	8.5	81
CC(C)[C@H](C(=O)Nc1ncc(C(=O)O)s1)c1ccc(Cl)cc1	79	42
C=CC[C@H](C(=O)Nc1nccs1)c1ccc(Cl)cc1	1.1	88
CC(C)[C@H](C(=O)Nc1nnc(C(F)(F)F)s1)c1ccc(Cl)cc1	1.9	115
COC(=O)c1cnc(NC(=O)[C@H](c2ccc(Cl)cc2)C(C)C)s1	2	98
O=C(Nc1ncc(F)s1)[C@H](c1ccc(C(F)(F)F)cc1)C1CC1	1.1	108
C[C@H](C(=O)Nc1nccs1)c1ccc(Cl)cc1	46	83
CC(C)[C@H](C(=O)Nc1ncco1)c1ccc(Cl)cc1	25	92
CC(C)(C)[C@H](C(=O)Nc1ncc(S(C)(=O)=O)s1)c1ccc(Cl)cc1	3.4	107
CC(C)(C)[C@H](C(=O)Nc1ncc(F)s1)c1ccc(Cl)cc1	0.7	92
CC(C)[C@H](C(=O)NC1=NC(=O)CS1)c1ccc(Cl)cc1	20	96
CC(C)C(C(=O)Nc1nc2ccccc2[nH]1)c1ccc(Cl)cc1 (racemic)	5.2	84
O=C(Nc1ncc(F)s1)[C@H](c1ccc(Cl)cc1)C1CC1	1.2	103
O=C(Nc1ncc(F)s1)C1(c2ccc(Cl)cc2)CCCC1	5	88
CCC[C@H](C(=O)Nc1nccs1)c1ccc(Cl)cc1	5.5	108
CC(C)[C@H](C(=O)Nc1cccc(F)n1)c1ccc(Cl)cc1	1.1	84
CCC(=O)O		100
CC(C)[C@H](C(=O)Nc1nc(C(F)(F)F)cs1)c1ccc(Cl)cc1	17	123
CC(C)C[C@H](C(=O)Nc1nccs1)c1ccc(Cl)cc1	0.6	68
CNC(=O)[C@H](c1ccc(Cl)cc1)C(C)C	11	66
O=C(Cc1ccc(Cl)cc1)Nc1nccs1	> 100	< 30
CC(C)(C)[C@H](C(=O)Nc1ncc(Cc2ccc(Cl)cc2)s1)c1ccc(Cl)cc1	25	100
